This is an account of results in ChEMBL document CHEMBL4699552, “Paecilosetin Derivatives as Potent Antimicrobial Agents from Isaria farinosa” (J Nat Prod, 2020).

Broadly, the MIC is the lowest concentration that inhibits growth of the organism. Broadly, the IC50 is the concentration that gives 50% inhibition.

The test system of one assay is Trichophyton rubrum. Briefly: Antifungal activity against Trichophyton rubrum SNB-TR1 assessed as reduction in microbial growth after 5 days by microdilution method. In kind it is functional. To be noted: SNB-TR1, 120 h, time 5 day. The method in brief:
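CLSI M38 broth microdilution on a clinical dermatophyte isolate. Serial dilutions from 256 to 0.5 µg/mL, incubated at 35 °C and read after 5 days. MIC is the lowest concentration preventing visible growth. Run in duplicate.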

Assay [1] relates to Staphylococcus aureus. Briefly: Antimicrobial activity against methicillin-sensitive Staphylococcus aureus ATCC 29213 assessed as reduction in microbial growth after 24 hrs by microdilution method. The class given is functional. The method in brief: (§1)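 Bacterial MICs by CLSI M7 broth microdilution on ATCC strains. Concentrations ran from 256 to 0.5 µg/mL, with 24 h incubation at 35 °C. MIC is the lowest concentration with no visible growth. Duplicate assays.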
On the technique in general: In broth dilution the organism is exposed to a series of concentrations in liquid medium.

Assay [2] relates to Staphylococcus aureus. Briefly: Antimicrobial activity against methicillin-resistant Staphylococcus aureus ATCC 33591 assessed as reduction in microbial growth after 24 hrs by microdilution method. The class given is functional. The method in brief: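 Broth microdilution per CLSI M7; test range 256 to 0.5 µg/mL; plates incubated at 35 °C and read at 24 h for bacteria; MIC taken as lowest concentration preventing visible growth in the wells; run in duplicate.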

The test system of another assay is MRC5. The assay can be described thus: Cytotoxicity against human MRC5 cells assessed as reduction in cell viability after 72 hrs by CellTiter Glo assay. The class given is cell-based. To be noted: MRC5, 72 h. The procedure, abridged:
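Lung fibroblasts from ATCC, grown in DMEM with 10% FCS and 1% glutamine at 37 °C under 5% CO2, were seeded at 3 × 10^3 cells/well. After 24 h they were dosed at 10 final concentrations by serial dilution in medium, with vehicle controls. After 72 h, viability was read by CellTiter Glo luminescence (15 min). Triplicate runs; IC50 from four- or five-parameter logistic fits.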
On the technique in general: In ATP-based viability assays light output follows the ATP content of the culture.

Assay [3] concerns Candida albicans. The assay can be described thus: Antifungal activity against Candida albicans ATCC 10231 assessed as reduction in microbial growth after 48 h by microdilution method. To be noted: ATCC 10231, 48 h.
The subject of a further assay is Escherichia coli. Briefly: Antimicrobial activity against Escherichia coli ATCC 25922 assessed as reduction in microbial growth after 24 hrs by microdilution method. The class given is functional. The procedure, abridged:
as §1

In assay [4] the test system is Candida albicans. The assay can be described thus: Antifungal activity against Candida albicans ATCC 10231 assessed as reduction in microbial growth after 5 days by microdilution method. The class given is functional. To be noted: ATCC 10231, 120 h, time 5 day.

Turning to `C/C=C1\NC(=O)C(C(=O)[C@@]2(C)[C@@H]3CC[C@@H](C)C[C@H]3C=C[C@H]2/C=C/C)=C1O`, the minimum inhibitory concentration (MIC) in the assay with Trichophyton rubrum is 32 µg/mL; in the assay on Staphylococcus aureus [1], 2 µg/mL; in the assay on Staphylococcus aureus [2] it was 1 µg/mL; with Candida albicans [3], 32 µg/mL; in the assay on Escherichia coli, above 256 µg/mL. The IC50 in the assay on MRC5 stood at 24.2 µM.
With `C/C=C/[C@@H]1C=C[C@@H]2C[C@H](C)CC[C@H]2[C@]1(C)/C(O)=C1\C(=O)N[C@@H]([C@H](C)O)C1=O`, the MIC in the assay on Trichophyton rubrum is 32 µg/mL; in the assay on Staphylococcus aureus [1], 2 µg/mL; with Staphylococcus aureus [2], 2 µg/mL; in the assay with Candida albicans [3], 16 µg/mL; in the assay on Escherichia coli, above 256 µg/mL. In addition, in the assay with MRC5, the IC50 is 40 µM.
Turning to `OC(Cn1cncn1)(Cn1cncn1)c1ccc(F)cc1F` [FLUCONAZOLE], the results for the MIC in the assay on Trichophyton rubrum and in the assay with Candida albicans [4] were 4 µg/mL and 1 µg/mL, respectively.
`C/C=C1\NC(=O)C(C(=O)[C@@]2(C)[C@@H]3CC[C@@H](CO)C[C@H]3C=C[C@H]2/C=C/C)=C1O`: the MIC is above 256 µg/mL with Trichophyton rubrum; 64 µg/mL in the assay on Staphylococcus aureus [1]; 128 µg/mL with Staphylococcus aureus [2]; above 256 µg/mL in the assay with Candida albicans [3]; above 256 µg/mL in the assay on Escherichia coli. For the same molecule, the half-inhibitory concentration (IC50) with MRC5 is 106 µM.
Regarding `Cc1onc(-c2ccccc2)c1C(=O)N[C@@H]1C(=O)N2[C@@H]1SC(C)(C)[C@@H]2C(=O)O` [OXACILLIN], in the assay with Staphylococcus aureus [1], the minimal inhibitory concentration (MIC) was 0.25 µg/mL.
On to `C/C=C/[C@@H]1C=C[C@@H]2C[C@H](CO)CC[C@H]2[C@]1(C)/C(O)=C1\C(=O)N[C@@H]([C@H](C)O)C1=O`, for which the minimum inhibitory concentration (MIC) in the assay on Trichophyton rubrum was above 256 µg/mL; in the assay on Staphylococcus aureus [1] it was above 256 µg/mL; with Staphylococcus aureus [2] it was above 256 µg/mL; in the assay with Candida albicans [3], above 256 µg/mL; in the assay with Escherichia coli it was 256 µg/mL.
On to `C/C=C/[C@@H]1C=C[C@@H]2C[C@H](CO)CC[C@H]2[C@]1(C)/C(O)=C1\C(=O)N[C@@H]([C@@H](C)O)C1=O`, for which the MIC with Trichophyton rubrum, in the assay on Staphylococcus aureus [1], in the assay on Staphylococcus aureus [2], with Candida albicans [3] and with Escherichia coli was above 256 µg/mL throughout.
On to GENTAMICIN, for which the minimal inhibitory concentration (MIC) in the assay with Escherichia coli worked out at 8 µg/mL.
For the molecule `C/C=C/[C@@H]1C=C[C@@H]2C[C@H](C)CC[C@H]2[C@]1(C)/C(O)=C1\C(=O)N[C@@H]([C@@H](C)O)C1=O`, the minimal inhibitory concentration (MIC) is 64 µg/mL with Trichophyton rubrum; 8 µg/mL in the assay with Staphylococcus aureus [1]; 16 µg/mL with Staphylococcus aureus [2]; 128 µg/mL in the assay with Candida albicans [3]; above 256 µg/mL in the assay on Escherichia coli. The IC50 in the assay with MRC5 is 50.3 µM.
